Experimental data: ChEMBL document CHEMBL3877250, “Design, synthesis, and biological evaluation of (2E)-(2-oxo-1, 2-dihydro-3H-indol-3-ylidene)acetate derivatives as anti-proliferative agents through ROS-induced cell apoptosis” (Eur J Med Chem, 2016)
Calls of active or inactive are those of the source. No cut-off for these calls is given here.

Assays:
HCT-116 [1] = assay: Induction of apoptosis in human HCT116 cells assessed as late apoptotic cells at 8 uM after 48 hrs by Annexin V-FITC/propidium iodide staining based flow cytometry (reference value: 6.7%); format: functional
[2] = Cytotoxicity against human MDA-MB-231 cells after 72 hrs by CCK-8 assay; format: functional, cell-based; settings: MDA-MB-231, 72 h
Summary of the method: (§1)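 Cells kept in RPMI 1640 with 10% heat-inactivated fetal calf serum and 1% streptomycin/penicillin at 37 °C, 5% CO2. After compound exposure, CCK-8 was added and cells were incubated 4 h at 37 °C, then absorbance was read at 450 nm. Viability is relative to untreated cells (100%). IC50 comes from nonlinear regression, mean of three separate determinations. Single-concentration screen at 20 µM.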

HCT-116 [3] = assay: Inhibition of TrxR in human HCT116 cells after 3 hrs by DTNB assay; format: cell-based
Summary of the method: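 HCT116 cells plated at 4 × 10⁵ cells/well in six-well plates and incubated with or without compound for 3 h. Total protein extracted and quantified. Cellular TrxR activity measured by a DTNB-based kit with absorbance read at 412 nm.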

[4] = Cell cycle arrest in human HCT116 cells assessed as G2/M phase accumulation at 1 uM after 48 hrs by Annexin V-FITC/propidium iodide staining based flow cytometry (reference value: 25.3%); format: functional; settings: HCT-116
[5] = Cytotoxicity against human OVCAR3 cells assessed as growth inhibition at 20 uM after 72 hrs by CCK-8 assay; format: functional; settings: OVCAR-3, 72 h, read-out: GI; summary of the method: as §1
[6] = Cytotoxicity against human L02 cells assessed as growth inhibition at 20 uM after 72 hrs by CCK-8 assay; format: toxicity, cell-based; settings: read-out: GI; summary of the method: as §1
[7] = Cell cycle arrest in human HCT116 cells assessed as G1 phase accumulation at 0.1 uM after 48 hrs by Annexin V-FITC/propidium iodide staining based flow cytometry (reference value: 40.83%); format: functional; settings: HCT-116
HCT-116 [8] = assay: Induction of apoptosis in human HCT116 cells assessed as early apoptotic cells at 8 uM after 48 hrs by Annexin V-FITC/propidium iodide staining based flow cytometry (reference value: 3.8%); format: functional
[9] = Cytotoxicity against human HL60 cells assessed as growth inhibition at 20 uM after 72 hrs by CCK-8 assay; format: functional; settings: HL-60, 72 h, read-out: GI; summary of the method: as §1
HCT-116 [10] = assay: Induction of apoptosis in human HCT116 cells assessed as necrotic cells at 0.5 uM after 48 hrs by Annexin V-FITC/propidium iodide staining based flow cytometry (reference value: 0.8%); format: functional
[11] = Cytotoxicity against human MDA-MB-231 cells assessed as growth inhibition at 20 uM after 72 hrs by CCK-8 assay; format: functional; settings: MDA-MB-231, 72 h, read-out: GI; summary of the method: as §1
[12] = Cell cycle arrest in human HCT116 cells assessed as G2/M phase accumulation at 0.5 uM after 48 hrs by Annexin V-FITC/propidium iodide staining based flow cytometry (reference value: 25.3%); format: functional; settings: HCT-116
[13] = Cytotoxicity against human SK-BR-3 cells assessed as growth inhibition at 20 uM after 72 hrs by CCK-8 assay; format: functional; settings: SK-BR-3, 72 h, read-out: GI; summary of the method: as §1
HCT-116 [14] = assay: Induction of apoptosis in human HCT116 cells assessed as live cells at 1 uM after 48 hrs by Annexin V-FITC/propidium iodide staining based flow cytometry (reference value: 88.7%); format: functional
[15] = Cell cycle arrest in human HCT116 cells assessed as G2/M phase accumulation at 0.1 uM after 48 hrs by Annexin V-FITC/propidium iodide staining based flow cytometry (reference value: 25.3%); format: functional; settings: HCT-116
[16] = Cell cycle arrest in human HCT116 cells assessed as G2/M phase accumulation at 2 uM after 48 hrs by Annexin V-FITC/propidium iodide staining based flow cytometry (reference value: 25.3%); format: functional; settings: HCT-116
[17] = Cytotoxicity against human HepG2 cells after 72 hrs by CCK-8 assay; format: functional, cell-based; settings: HepG2, 72 h; summary of the method: as §1
[18] = Cell cycle arrest in human HCT116 cells assessed as G2/M phase accumulation at 4 uM after 48 hrs by Annexin V-FITC/propidium iodide staining based flow cytometry (reference value: 25.3%); format: functional; settings: HCT-116
HCT-116 [19] = assay: Induction of apoptosis in human HCT116 cells assessed as live cells at 4 uM after 48 hrs by Annexin V-FITC/propidium iodide staining based flow cytometry (reference value: 88.7%); format: functional
HCT-116 [20] = assay: Induction of apoptosis in human HCT116 cells assessed as increase in Bax protein level after 9 hrs by Western blot method; format: functional, cell-based
Summary of the method: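 HCT116 cells plated at 4 × 10⁵ cells/well in six-well plates. Incubated with or without compound for 9 h, then proteins extracted. Lysates resolved by 12% SDS-PAGE and immunoblotted with anti-Bax and anti-Bcl-2 antibodies.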

HCT-116 [21] = assay: Induction of apoptosis in human HCT116 cells assessed as late apoptotic cells at 0.5 uM after 48 hrs by Annexin V-FITC/propidium iodide staining based flow cytometry (reference value: 6.7%); format: functional
HCT-116 [22] = assay: Induction of apoptosis in human HCT116 cells assessed as late apoptotic cells at 4 uM after 48 hrs by Annexin V-FITC/propidium iodide staining based flow cytometry (reference value: 6.7%); format: functional
HCT-116 [23] = assay: Induction of apoptosis in human HCT116 cells assessed as early apoptotic cells at 0.1 uM after 48 hrs by Annexin V-FITC/propidium iodide staining based flow cytometry (reference value: 3.8%); format: functional
Summary of the method: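 HCT116 seeded at 2×10^5 cells/well, cultured 6 h, then treated 48 h at 0.1, 0.5, 1, 4, 8 or 16 µM; DMSO (0.1%) served as vehicle. Cells washed twice in cold PBS, resuspended in binding buffer with FITC Annexin V and PI for 15 min at RT in the dark, diluted, and run on flow cytometry within 1 h.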

HCT-116 [24] = assay: Induction of apoptosis in human HCT116 cells assessed as live cells at 0.1 uM after 48 hrs by Annexin V-FITC/propidium iodide staining based flow cytometry (reference value: 88.7%); format: functional
[25] = Cytotoxicity against human SW480 cells after 72 hrs by CCK-8 assay; format: functional, cell-based; settings: SW480, 72 h; summary of the method: as §1
[26] = Cell cycle arrest in human HCT116 cells assessed as G1 phase accumulation at 2 uM after 48 hrs by Annexin V-FITC/propidium iodide staining based flow cytometry (reference value: 40.83%); format: functional; settings: HCT-116
[27] = Cytotoxicity against human Saos2 cells assessed as growth inhibition at 20 uM after 72 hrs by CCK-8 assay; format: functional; settings: SAOS-2, 72 h, read-out: GI; summary of the method: as §1
HCT-116 [28] = assay: Induction of apoptosis in human HCT116 cells assessed as late apoptotic cells at 1 uM after 48 hrs by Annexin V-FITC/propidium iodide staining based flow cytometry (reference value: 6.7%); format: functional
[29] = Cell cycle arrest in human HCT116 cells assessed as sub-G1 phase accumulation at 4 uM after 48 hrs by Annexin V-FITC/propidium iodide staining based flow cytometry (reference value: 4.36%); format: functional; settings: HCT-116
HCT-116 [30] = assay: Induction of apoptosis in human HCT116 cells assessed as necrotic cells at 0.1 uM after 48 hrs by Annexin V-FITC/propidium iodide staining based flow cytometry (reference value: 0.8%); format: functional
[31] = Cell cycle arrest in human HCT116 cells assessed as S phase accumulation at 0.1 uM after 48 hrs by Annexin V-FITC/propidium iodide staining based flow cytometry (reference value: 28.43%); format: functional; settings: HCT-116

CC(C)(C)OC(=O)/C=C1/C(=O)Nc2ccccc21
Activity (HCT-116 [1]): 13.6% | IC50 [2]: 2520 nM | inhibition (HCT-116 [3]): Dose-dependent effect | Activity [4]: 33.1% | inhibition of growth at 20 µM [5]: 59.6% | inhibition at 72 h, 20 µM [6]: 64.1% | Activity [7]: 40.8% | Activity (HCT-116 [8]): 7.1% | inhibition of growth at 20 µM [9]: 94.5% | Activity (HCT-116 [10]): 0.6% | inhibition of growth at 20 µM [11]: 87.6% | Activity [12]: 27.4% | inhibition of growth at 20 µM [13]: 87.3% | Activity (HCT-116 [14]): 87.9% | Activity [15]: 20.6% | Activity [16]: 29.3% | IC50 [17]: 4.64 µM | Activity [18]: 11.7% | Activity (HCT-116 [19]): 89.1% | Activity (HCT-116 [20]): Active | Activity (HCT-116 [21]): 7.5% | Activity (HCT-116 [22]): 6.6% | Activity (HCT-116 [23]): 3.2% | Activity (HCT-116 [24]): 90.8% | IC50 [25]: 5.68 µM | Activity [26]: 40.9% | inhibition of growth at 20 µM [27]: 83.3% | Activity (HCT-116 [28]): 9.1% | Activity [29]: 35.7% | Activity (HCT-116 [30]): 0.6% | Activity [31]: 32.9%
